What was measured:
Canis familiaris [1] = assay: Percent change in left ventricular pressure (dP/dtmax) in anesthetized dog after iv administration at 0.925 mg/kg; format: functional, Canis lupus familiaris, Heart left ventricle
Summary of the method: (§1)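 Anesthetized open-chest dogs, one drug per animal. Compound is in DMF diluted to 10% in saline, or given as the HCl salt in saline. It is infused into the femoral vein by pump at 0.58-2.2 mL/min in 3-4 stepwise cumulative doses, each over 5 min after the prior peak. Readings are CF by right-ventricle strain gauge, dP/dtmax by Millar LV catheter, HR by cardiotachometer and MAP from femoral artery, as % change from predrug control.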

Canis familiaris [2] = assay: Percent change in mean arterial blood pressure (MAP) in anesthetized open chest dogs iv administration at 0.9250 mg/kg; format: functional, Canis lupus familiaris; settings: dose 0.925 mg/kg; summary of the method: as §1
Canis familiaris [3] = assay: Percent increase in contractile force (CF) in anesthetized open-chest dogs iv administration of 0.925 mg/kg; format: functional, Canis lupus familiaris
Summary of the method: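 Anesthetized open-chest dogs. After a right thoracotomy, contractile force was recorded by a Walton Brodie strain gauge sutured to the right ventricle at 100 g baseline tension. Compound was given iv by infusion pump into a femoral vein, one drug per animal, in three to four stepwise increasing doses. Each dose ran over 5 min, starting once the previous dose's effect peaked. Values are % increase over predrug control vs cumulative mg/kg dose.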

Canis familiaris [4] = assay: 50% increase in contractile force in one to three anesthetized dogs administered intravenously; format: functional; settings: Canis lupus familiaris, iv
Summary of the method: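 Anesthetized dogs (one to three). Compound is infused iv in three to four stepwise increasing doses, each over 5 min once the previous effect has peaked. Contractile force is recorded with a Walton Brodie strain gauge on the right ventricle. The dose (μg/kg) giving a 50% rise over control CF is read from the dose-response curve, graphically (n < 3) or by linear regression (n ≥ 3).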

Canis familiaris [5] = assay: Percent change in heart rate (HR) in anesthetized open chest dogs after a iv dose of 0.925 mg/kg; format: functional, Canis lupus familiaris; summary of the method: as §1
Phosphodiesterase 3 = Phosphodiesterase 3 (Homo sapiens, UniProt Q14432+Q13370); assay: Inhibition of phosphodiesterase fraction III in anesthetized open chest dogs; format: functional, Canis lupus familiaris; settings: target entry is the homologue from another species
Summary of the method: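 Enzyme is dog heart PDE-III, the third DEAE-cellulose fraction eluted at 800 mM sodium acetate. Compounds are tested at 0.01–1000 μM with 0.25 μM cAMP containing [³H]cAMP, in 0.05 M Tris-HCl pH 7.4 with 5 mM MgCl2. The reaction is stopped by heat, then snake venom converts product to adenosine. [³H]adenosine is counted by scintillation after Dowex separation. IC50 comes from ≥2 determinations, each in duplicate.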

IC50 (Phosphodiesterase 3): 160 µM
Structure (SMILES): COc1ccc2c(C)nc(O)cc2c1
Increase (Canis familiaris [1]): 56% | Change (Canis familiaris [2]): 0% | Increase (Canis familiaris [3]): 65% | ED50 (Canis familiaris [4]): 0.6 mg/kg | Change (Canis familiaris [5]): 8%

Reference: ChEMBL document CHEMBL1124262, “Cardiotonic agents. Synthesis and inotropic activity of a series of isoquinolin-3-ol derivatives” (J Med Chem, 1988)
